Measurements from ChEMBL document CHEMBL4304758, “Development of Peptide-Based Sirtuin Defatty-Acylase Inhibitors Identified by the Fluorescence Probe, SFP3, That Can Efficiently Measure Defatty-Acylase Activity of Sirtuin” (J Med Chem, 2019).
Non-standard residues stand in square brackets, D forms with d. Residues, ends and D or L forms follow the SMILES beside them. *: point of attachment. Lys(thiomyristoyl) = CCCCCCCCCCCCCC(=S)NCCCC[C@H](N)C(=O)O; X5 = CCN(CC)c1ccc(/N=N/c2ccc(CC(=O)*)cc2)cc1; X3 = CN(C)c1ccc(/N=N/c2ccc(CCC(=O)*)cc2)cc1; X4 = CN(C)c1ccc(/N=N/c2ccc(CC(=O)*)cc2)cc1; X1 = O=C(Cc1ccc(/N=N/c2ccc(O)cc2)cc1)*

Columns and labels:
[1] = target: T1, NAD-dependent protein deacetylase sirtuin-2 (Homo sapiens, UniProt Q8IXJ6); assay: Inhibition of recombinant human SIRT2 deacylation activity using Fluor de Lys Sirt2 as substrate measured at 5 mins interval for 30 mins in presence of NAD+ by fluorescence assay
T1 sequence (Q8IXJ6 whole entry): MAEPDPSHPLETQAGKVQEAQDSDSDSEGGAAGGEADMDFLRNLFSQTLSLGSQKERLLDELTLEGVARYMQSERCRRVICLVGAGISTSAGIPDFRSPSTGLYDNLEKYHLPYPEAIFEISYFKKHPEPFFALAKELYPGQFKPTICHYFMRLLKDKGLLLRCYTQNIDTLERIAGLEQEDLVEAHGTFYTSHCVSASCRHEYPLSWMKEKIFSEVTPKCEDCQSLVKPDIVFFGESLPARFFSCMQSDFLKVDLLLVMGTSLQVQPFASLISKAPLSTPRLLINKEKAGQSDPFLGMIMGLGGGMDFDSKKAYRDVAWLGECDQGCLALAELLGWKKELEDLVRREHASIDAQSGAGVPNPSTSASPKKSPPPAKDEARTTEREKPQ

[2] = target: T2, NAD-dependent protein deacetylase sirtuin-1 (Homo sapiens, UniProt Q96EB6); assay: Inhibition of recombinant human C-terminal His6-tagged SIRT1 (Met1 to Ser747 residues) defatty-acylase activity expressed in Escherichia coli using SFP3 as substrate measured at 5 mins interval for 60 mins in presence of NAD+ by fluorescence assay
T2 sequence (Q96EB6 whole entry): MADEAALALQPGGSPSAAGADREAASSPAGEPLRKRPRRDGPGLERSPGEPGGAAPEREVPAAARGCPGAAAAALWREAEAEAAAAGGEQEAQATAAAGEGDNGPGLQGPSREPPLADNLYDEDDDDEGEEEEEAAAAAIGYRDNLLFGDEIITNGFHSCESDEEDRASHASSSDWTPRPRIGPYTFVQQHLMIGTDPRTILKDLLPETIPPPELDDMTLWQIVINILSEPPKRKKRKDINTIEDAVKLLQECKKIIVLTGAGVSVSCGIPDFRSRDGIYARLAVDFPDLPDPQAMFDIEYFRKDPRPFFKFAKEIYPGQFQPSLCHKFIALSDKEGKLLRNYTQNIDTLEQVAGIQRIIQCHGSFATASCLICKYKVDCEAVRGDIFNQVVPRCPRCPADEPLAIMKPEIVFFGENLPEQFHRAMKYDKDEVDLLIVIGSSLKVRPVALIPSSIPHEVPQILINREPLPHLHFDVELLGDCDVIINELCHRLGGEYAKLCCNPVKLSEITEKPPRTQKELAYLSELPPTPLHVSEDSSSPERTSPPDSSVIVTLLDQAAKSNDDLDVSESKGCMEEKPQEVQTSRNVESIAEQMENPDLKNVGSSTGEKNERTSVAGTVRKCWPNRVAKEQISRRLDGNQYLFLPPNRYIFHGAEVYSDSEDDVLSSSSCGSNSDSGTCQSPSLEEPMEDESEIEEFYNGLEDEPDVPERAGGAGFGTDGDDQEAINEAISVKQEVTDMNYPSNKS

[3] = target: T1, NAD-dependent protein deacetylase sirtuin-2; assay: Inhibition of recombinant human SIRT2 demyristoylase activity using p53(Myr)-AMC as substrate measured after 3 hrs in presence of NAD+ and trypsin by fluorescence assay
[4] = target: T1, NAD-dependent protein deacetylase sirtuin-2; assay: Inhibition of recombinant human SIRT2 defatty-acylase activity using SFP3 as substrate measured at 5 mins interval for 60 mins in presence of NAD+ by fluorescence assay
[5] = target: T3, NAD-dependent protein deacetylase sirtuin-3, mitochondrial (Homo sapiens, UniProt Q9NTG7); assay: Inhibition of recombinant human SIRT3 (118 to 399 residues) demyristoylase activity expressed in Escherichia coli using p53(Myr)-AMC as substrate measured after 3 hrs in presence of NAD+ and trypsin by fluorescence assay
T3 sequence (Q9NTG7 whole entry): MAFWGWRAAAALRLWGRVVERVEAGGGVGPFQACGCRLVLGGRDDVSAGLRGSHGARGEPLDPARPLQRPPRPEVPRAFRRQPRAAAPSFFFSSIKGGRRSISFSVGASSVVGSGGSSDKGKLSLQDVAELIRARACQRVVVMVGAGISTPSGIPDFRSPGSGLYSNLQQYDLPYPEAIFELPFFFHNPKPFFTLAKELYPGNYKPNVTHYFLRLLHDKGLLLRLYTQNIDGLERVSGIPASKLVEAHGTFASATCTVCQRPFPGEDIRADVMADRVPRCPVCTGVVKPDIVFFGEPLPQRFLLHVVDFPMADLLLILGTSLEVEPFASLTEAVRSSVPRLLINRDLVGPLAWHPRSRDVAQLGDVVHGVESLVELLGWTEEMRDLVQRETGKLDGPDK

[6] = target: T2, NAD-dependent protein deacetylase sirtuin-1; assay: Inhibition of recombinant human C-terminal His6-tagged SIRT1 (Met1 to Ser747 residues) demyristoylase activity expressed in Escherichia coli using p53(Myr)-AMC as substrate measured after 3 hrs in presence of NAD+ and trypsin by fluorescence assay
Procedure, shortened: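 SIRT1 at 14 nM final with 50 μM p53(Myr)-AMC and 500 μM NAD⁺ in Tris-HCl pH 8.0/NaCl/DTT/Triton buffer, 0.5% DMSO, 3 h at room temperature. Trypsin (100 nM final) plus nicotinamide (1 mM final) then added. Fluorescence Ex 355/Em 460 nm read every 5 min for 20 min at 37 °C. n = 3.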

[7] = target: T3, NAD-dependent protein deacetylase sirtuin-3, mitochondrial; assay: Inhibition of recombinant human SIRT3 (118 to 399 residues) defatty-acylase activity expressed in Escherichia coli using SFP3 as substrate measured at 5 mins interval for 60 mins in presence of NAD+ by fluorescence assay
[8] = target: T1, NAD-dependent protein deacetylase sirtuin-2; assay: Drug metabolism assessed as recombinant human SIRT2-mediated deacylation by measuring dabcyl-PH formation at 20 uM measured up to 4 hrs in presence of NAD+ by HPLC analysis; format: ADME
Procedure, shortened: (§1)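 Compound at 20 μM final (0.2% DMSO) with 350 nM SIRT2 and 500 μM NAD⁺ at 37 °C in buffer I: 50 mM Tris-HCl pH 8.0, 150 mM NaCl, 1 mM DTT, 0.05% Triton X-100. Aliquots taken at 0 and 4 h. Reversed-phase HPLC, TFA water/acetonitrile gradient. Detection at 510, 350 or 254 nm depending on compound.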

[9] = target: NAD-dependent protein deacylase sirtuin-6 (Homo sapiens, UniProt Q8N6T7); assay: Inhibition of recombinant human N-terminal polyhis-tagged SIRT6 (1 to 355 residues) defatty-acylase activity expressed in Escherichia coli using SFP3 as substrate measured at 5 mins interval for 60 mins in presence of NAD+ by fluorescence assay
Procedure, shortened: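 SIRT6 at 48 nM final with 2.5 μM SFP3 and 500 μM NAD⁺ in Tris-HCl pH 8.0 buffer with 150 mM NaCl, 1 mM DTT, 0.05% Triton X-100, final 0.2% DMSO. Enzyme added last. Fluorescence Ex 485/Em 535 nm read every 5 min for 60 min at 37 °C.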

SIRT2 = assay: Stability of the compound in SIRT assay buffer assessed as parent compound remaining at 20 uM measured after 4 hrs in presence of recombinant human SIRT2 and NAD+ by HPLC analysis; format: physicochemical; details: read-out: Stability; procedure, shortened: as §1

NAD-dependent protein deacylase sirtuin-6, sequence (Q8N6T7 whole entry, the tested form may be a part): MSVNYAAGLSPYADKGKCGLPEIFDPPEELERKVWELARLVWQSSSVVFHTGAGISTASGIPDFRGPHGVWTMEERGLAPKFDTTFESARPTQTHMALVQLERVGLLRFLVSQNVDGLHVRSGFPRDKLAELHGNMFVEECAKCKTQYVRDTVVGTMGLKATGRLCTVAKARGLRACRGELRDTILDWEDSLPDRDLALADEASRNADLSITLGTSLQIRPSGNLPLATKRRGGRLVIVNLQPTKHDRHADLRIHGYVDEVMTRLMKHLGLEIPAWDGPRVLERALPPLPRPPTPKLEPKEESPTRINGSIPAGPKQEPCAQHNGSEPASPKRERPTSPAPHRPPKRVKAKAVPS

| IC50 [1] [nM] | IC50 [2] [nM] | IC50 [3] [nM] | IC50 [4] [nM] | IC50 [5] [nM] | IC50 [6] [nM] | IC50 [7] [nM] | Drug metabolism [8] | IC50 [9] [nM] | remaining at 4 h, 20 µM (SIRT2) [%] | SMILES |
| --- | --- | --- | --- | --- | --- | --- | --- | --- | --- | --- |
| 1100 | 1700 | > 2000 | 300 |  |  | 1500 | Metabolite_Detected |  |  | CC[C@H](C)[C@H](NC(=O)[C@H](CCCNC(=N)N)NC(C)=O)C(=O)N[C@@H](CCCCNC(=O)CCc1ccc(/N=N/c2ccc(N(C)C)cc2)cc1)C(=O)N[C@@H](CCCNC(=N)N)C(=O)N[C@@H](Cc1ccc(O)cc1)C(N)=O (Ac-RIK(X3)RY-NH2) |
|  | > 10000 |  |  |  | > 10000 |  |  |  |  | Cc1cc(C)nc(SCC(=O)Nc2ncc(Cc3cccc4ccccc34)s2)n1 |
| 190 |  |  | > 2000 |  |  |  |  |  |  | C[C@H](NC(=O)[C@H](CCCCNC(=O)Cc1ccc(/N=N/c2ccc(OCc3ccccc3)cc2)cc1)NC(=O)OCc1ccccc1)C(N)=O |
| 260 | 1100 | 190 | 68 | 480 | 140 | 180 |  |  |  | CC[C@H](C)[C@H](NC(=O)[C@H](CCCNC(=N)N)NC(C)=O)C(=O)N[C@@H](CCCCNC(=O)Cc1ccc(/N=N/c2ccc(N(CC)CC)cc2)cc1)C(=O)N[C@@H](CCCNC(=N)N)C(=O)N[C@@H](Cc1ccc(O)cc1)C(N)=O (Ac-RIK(X5)RY-NH2) |

The remaining lines, values behind:

| SMILES | IC50 [1] [nM] | IC50 [2] [nM] | IC50 [3] [nM] | IC50 [4] [nM] | IC50 [5] [nM] | IC50 [6] [nM] | IC50 [7] [nM] | Drug metabolism [8] | IC50 [9] [nM] | remaining at 4 h, 20 µM (SIRT2) [%] |
| --- | --- | --- | --- | --- | --- | --- | --- | --- | --- | --- |
| CC[C@H](C)[C@H](NC(=O)[C@H](CCCNC(=N)N)NC(C)=O)C(=O)N[C@@H](CCCCNC(=O)Cc1ccc(/N=N/c2ccc(O)cc2)cc1)C(=O)N[C@@H](CCCNC(=N)N)C(=O)N[C@@H](Cc1ccc(O)cc1)C(N)=O (Ac-RIK(X1)RY-NH2) | 110 | 120 | 44 | 19 | 190 | 50 | 55 |  |  |  |
| C[C@H](NC(=O)[C@H](CCCCNC(=O)Cc1ccc(/N=N/c2ccc(O)cc2)cc1)NC(=O)OCc1ccccc1)C(N)=O | 190 |  |  | > 2000 |  |  |  |  |  |  |
| CCCCCCCCCCCCCC(=S)NCCCC[C@H](NC(=O)[C@@H](NC(=O)[C@H](CCCNC(=N)N)NC(C)=O)[C@@H](C)CC)C(=O)N[C@@H](CCCNC(=N)N)C(=O)N[C@@H](Cc1ccc(O)cc1)C(N)=O (Ac-RI[Lys(thiomyristoyl)]RY-NH2) | 110 | 330 | 44 | 22 | 130 | 26 | 46 |  | 250 |  |
| CC[C@H](C)[C@H](NC(=O)[C@H](CCCNC(=N)N)NC(C)=O)C(=O)N[C@@H](CCCCNC(=O)Cc1ccc(/N=N/c2ccc(N(C)C)cc2)cc1)C(=O)N[C@@H](CCCNC(=N)N)C(=O)N[C@@H](Cc1ccc(O)cc1)C(N)=O (Ac-RIK(X4)RY-NH2) | 170 | 400 | 130 | 36 | 330 | 98 | 110 |  |  | > 99 |
